The target in experiment [1] is T1, B2 bradykinin receptor (Homo sapiens, UniProt P30411).
T1 sequence (P30411 whole entry): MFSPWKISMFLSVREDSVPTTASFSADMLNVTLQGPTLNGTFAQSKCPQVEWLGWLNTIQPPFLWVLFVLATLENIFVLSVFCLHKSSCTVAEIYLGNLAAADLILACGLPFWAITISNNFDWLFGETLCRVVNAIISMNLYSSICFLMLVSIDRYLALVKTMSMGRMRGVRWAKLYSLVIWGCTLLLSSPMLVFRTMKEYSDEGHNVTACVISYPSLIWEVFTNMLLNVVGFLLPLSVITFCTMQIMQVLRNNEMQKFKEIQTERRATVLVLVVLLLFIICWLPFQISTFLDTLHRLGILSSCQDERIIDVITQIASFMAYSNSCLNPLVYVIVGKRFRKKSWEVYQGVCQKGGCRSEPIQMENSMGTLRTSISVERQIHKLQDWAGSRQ
Description: Displacement of [3H]-Bradykinin from human bradykinin B2 receptor expressed in CHO cells membrane after 60 mins by scintillation counting. It is filed as cell membranes.

The target of experiment [2] is T1, B2 bradykinin receptor. Description: Antagonist activity at human bradykinin B2 receptor expressed in dhfr-deficient CHO cells assessed as inhibition of bradykinin-induced inositol monophosphate accumulation preincubated for 15 mins prior bradykinin induction measured after 40 mins by liquid scintillation spectrometry. Format: functional, cell-based. To be noted: read-out: pA2 (converted). In short, it runs like this: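 CHOdhfr-/hB2R cells (1.8×10^5/well) plated overnight at 37 °C, labelled 24 h with myo-[3H]inositol (1 uCi/well). Antagonist pre-incubation 15 min, then BK 1×10^-11 to 1×10^-5 M for 40 min at 37 °C in Hepes pH 7.4 buffer with 25 mM LiCl. IP1 radioactivity by liquid scintillation. Agonist curves fitted for EC50; pA2 = log(CR−1) − log[antagonist].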

For the next experiment, the target named is T2, B1 bradykinin receptor (Homo sapiens, UniProt P46663).
T2 sequence (P46663 whole entry): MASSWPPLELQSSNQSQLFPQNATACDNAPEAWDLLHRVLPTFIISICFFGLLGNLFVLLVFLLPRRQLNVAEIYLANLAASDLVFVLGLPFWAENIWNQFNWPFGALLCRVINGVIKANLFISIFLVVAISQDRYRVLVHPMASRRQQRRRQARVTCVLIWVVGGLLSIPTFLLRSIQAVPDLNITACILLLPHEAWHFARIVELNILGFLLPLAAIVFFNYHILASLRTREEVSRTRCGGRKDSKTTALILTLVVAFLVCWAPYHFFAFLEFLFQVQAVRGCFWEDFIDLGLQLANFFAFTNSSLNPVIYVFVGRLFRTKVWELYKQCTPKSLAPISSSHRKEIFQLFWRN
Description: Displacement of [3H][desArg9]Lys-Bradykinin from human bradykinin B1 receptor expressed in CHO cells. Format: cell-based.

The next experiment concerns Cavia porcellus. Nature of the experiment: Inhibition of bradykinin-induced bronchoconstriction in anesthetized Dunkin-Hartley guinea pig at […], it 5 mins prior bradykinin-induction for every 30 mins up to 210 mins. It is filed as functional, organism-based. In short, it runs like this:
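Anaesthetized male Dunkin Hartley guinea pigs, 350–400 g. Compound given intratracheally, then repeated iv BK challenges (10 nmol/kg) with bronchoconstriction recorded.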

Activity calls are given as the source filed them. The rule behind the calls is not given here.

Regarding `Cc1cc(C)c2cccc(OCc3c(Cl)ccc(S(=O)(=O)NC4(C(=O)N5CCC(C[N+](C)(C)C)CC5)CCOCC4)c3Cl)c2n1`, the Ki on B2 bradykinin receptor [1] was 0.398 nM; at B1 bradykinin receptor, more than 10000 nM. On B2 bradykinin receptor [2], the Kb is 5.01 nM.
The corresponding values for `Cc1cc(C)c2cccc(OCc3c(Cl)ccc(S(=O)(=O)NC4(C(=O)N5CCN(CCCCCC[N+](C)(C)C)CC5)CCOCC4)c3Cl)c2n1` are 0.0631 nM, more than 10000 nM and 0.794 nM.
Take `Cc1cc(C)c2cccc(OCc3c(Cl)ccc(S(=O)(=O)NC4(C(=O)N5CCN(CC[N+](C)(C)C)CC5)CCOCC4)c3Cl)c2n1`: the Ki on B2 bradykinin receptor [1] was 0.794 nM; at B1 bradykinin receptor, more than 10000 nM.
Turning to `Cc1cc(C)c2cccc(OCc3c(Cl)ccc(S(=O)(=O)NC4(C(=O)N5CC[N+](C)(CCCCCC[N+](C)(C)C)CC5)CCOCC4)c3Cl)c2n1`, the Ki was 0.0398 nM at B2 bradykinin receptor [1] and more than 10000 nM on B1 bradykinin receptor. Besides, the Kb at B2 bradykinin receptor [2] was 3.16 nM.
As for `Cc1cc(C)c2cccc(OCc3c(Cl)ccc(S(=O)(=O)NC4(C(=O)N5CCN(C(=O)CCCCN(C)C)CC5)CCOCC4)c3Cl)c2n1`, the figures for the Ki at B2 bradykinin receptor [1] and at B1 bradykinin receptor were 0.1 nM and more than 10000 nM, respectively. Moreover, the Kb at B2 bradykinin receptor [2] is 0.437 nM.
With `Cc1cc(C)c2cccc(OCc3c(Cl)ccc(S(=O)(=O)NC4(C(=O)N5CCN(C(=O)[C@@H](N)CCCCNC(=N)N)CC5)CCOCC4)c3Cl)c2n1`, the Ki on B2 bradykinin receptor [1] was 0.0631 nM; at B1 bradykinin receptor, more than 10000 nM.
`Cc1cc(C)c2cccc(OCc3c(Cl)ccc(S(=O)(=O)NC4(C(=O)N5CCN(C(=O)[C@@H](N)CCCN)CC5)CCOCC4)c3Cl)c2n1`: the Ki on B2 bradykinin receptor [1] was 0.0501 nM; on B1 bradykinin receptor, more than 10000 nM. Besides, the Kb on B2 bradykinin receptor [2] is 0.724 nM.
For `Cc1cc(C)c2cccc(OCc3c(Cl)ccc(S(=O)(=O)NC4(C(=O)N5CCC(CCC[N+](C)(C)C)CC5)CCOCC4)c3Cl)c2n1` the same measures were 0.501 nM, more than 10000 nM and 1.58 nM.
The corresponding values for `Cc1cc(C)c2cccc(OCc3c(Cl)ccc(S(=O)(=O)NC4(C(=O)N5CC[N+]6(CCCC6)CC5)CCOCC4)c3Cl)c2n1` are 0.631 nM, more than 10000 nM and 3.16 nM.
For `Cc1cc(C)c2cccc(OCc3c(Cl)ccc(S(=O)(=O)NC4(C(=O)N5CCC(CNCC[N+](C)(C)C)CC5)CCOCC4)c3Cl)c2n1` the same measures were 0.2 nM, more than 10000 nM and 2.51 nM.
Turning to `Cc1cc(C)c2cccc(OCc3c(Cl)ccc(S(=O)(=O)NC4(C(=O)N5CCN(C(=O)CCCCC[N+](C)(C)C)CC5)CCOCC4)c3Cl)c2n1`, the Ki at B2 bradykinin receptor [1] was 0.126 nM; on B1 bradykinin receptor it was more than 10000 nM. At B2 bradykinin receptor [2], the Kb was 0.794 nM.
`Cc1cc(C)c2cccc(OCc3c(Cl)ccc(S(=O)(=O)NC4(C(=O)N5CCN(C(=O)[C@@H](N)CCCNC(=N)N)CC5)CCOCC4)c3Cl)c2n1`: the Ki on B2 bradykinin receptor [1] is 0.126 nM; at B1 bradykinin receptor, more than 10000 nM.
`Cc1cc(C)c2cccc(OCc3c(Cl)ccc(S(=O)(=O)NC4(C(=O)N5CCC(CNCCCC[N+](C)(C)C)CC5)CCOCC4)c3Cl)c2n1`: the Ki was 0.0501 nM on B2 bradykinin receptor [1] and more than 10000 nM on B1 bradykinin receptor. For the same compound, at B2 bradykinin receptor [2], the Kb was 2.51 nM.
With `Cc1cc(C)c2cccc(OCc3c(Cl)ccc(S(=O)(=O)NC4(C(=O)N5CCN(CCC[N+](C)(C)C)CC5)CCOCC4)c3Cl)c2n1`, the Ki at B2 bradykinin receptor [1] is 0.316 nM; on B1 bradykinin receptor, more than 10000 nM.
Turning to `Cc1cc(C)c2cccc(OCc3c(Cl)ccc(S(=O)(=O)NC4(C(=O)N5CC[N+](C)(CCCCC[N+](C)(C)C)CC5)CCOCC4)c3Cl)c2n1`, the Ki on B2 bradykinin receptor [1] is 0.0501 nM; on B1 bradykinin receptor it was more than 10000 nM. For the same compound, the Kb at B2 bradykinin receptor [2] is 2.51 nM.
The corresponding values for `Cc1cc(C)c2cccc(OCc3c(Cl)ccc(S(=O)(=O)NC4(C(=O)N5CC[N+]6(CC5)CC[N+](C)(C)CC6)CCOCC4)c3Cl)c2n1` are 0.251 nM, more than 10000 nM and 5.01 nM.
For `Cc1cc(C)c2cccc(OCc3c(Cl)ccc(S(=O)(=O)NC4(C(=O)N5CCN(C(=O)[C@@H](N)CCC[N+](C)(C)C)CC5)CCOCC4)c3Cl)c2n1` [FASITIBANT], the Ki at B1 bradykinin receptor was more than 10000 nM. Besides, the inhibition result in the experiment with Cavia porcellus is “Active”.
With `Cc1cc(C)c2cccc(OCc3c(Cl)ccc(S(=O)(=O)NC4(C(=O)N5CCN(C(=O)[C@@H](N)CCCCN)CC5)CCOCC4)c3Cl)c2n1`, the Ki on B2 bradykinin receptor [1] was 0.1 nM; at B1 bradykinin receptor, more than 10000 nM. For the same compound, the Kb at B2 bradykinin receptor [2] was 0.398 nM.
For `Cc1cc(C)c2cccc(OCc3c(Cl)ccc(S(=O)(=O)NC4(C(=O)N5CCN(C(=O)CCCCCC[N+](C)(C)C)CC5)CCOCC4)c3Cl)c2n1` the same measures were 0.2 nM, more than 10000 nM and 1.26 nM.
The corresponding values for `Cc1cc(C)c2cccc(OCc3c(Cl)ccc(S(=O)(=O)NC4(C(=O)N5CCN(C(=O)C[N+](C)(C)C)CC5)CCOCC4)c3Cl)c2n1` are 0.0794 nM, more than 10000 nM and 0.794 nM.
With `Cc1cc(C)c2cccc(OCc3c(Cl)ccc(S(=O)(=O)NC4(C(=O)N5CC[N+](C)(CCCC[N+](C)(C)C)CC5)CCOCC4)c3Cl)c2n1`, the Ki was 0.0794 nM at B2 bradykinin receptor [1] and more than 10000 nM at B1 bradykinin receptor. The Kb on B2 bradykinin receptor [2] is 2 nM.
The corresponding values for `Cc1cc(C)c2cccc(OCc3c(Cl)ccc(S(=O)(=O)NC4(C(=O)N5CCN(C(=O)CCCCN)CC5)CCOCC4)c3Cl)c2n1` are 0.0794 nM, more than 10000 nM and 0.479 nM.
For `Cc1cc(C)c2cccc(OCc3c(Cl)ccc(S(=O)(=O)NC4(C(=O)N5CCC(CC[N+](C)(C)C)CC5)CCOCC4)c3Cl)c2n1` the same measures were 0.794 nM, more than 10000 nM and 3.98 nM.
For `Cc1cc(C)c2cccc(OCc3c(Cl)ccc(S(=O)(=O)NC4(C(=O)N5CC[N+]6(CCN(C)CC6)CC5)CCOCC4)c3Cl)c2n1` the same measures were 1 nM, more than 10000 nM and 1.58 nM.
On to `Cc1cc(C)c2cccc(OCc3c(Cl)ccc(S(=O)(=O)NC4(C(=O)N5CCN(C(=O)[C@@H](N)CCCCN(C)C)CC5)CCOCC4)c3Cl)c2n1`, for which the values for the Ki on B2 bradykinin receptor [1] and on B1 bradykinin receptor were 0.0631 nM and more than 10000 nM, respectively.
With `Cc1cc(C)c2cccc(OCc3c(Cl)ccc(S(=O)(=O)NC4(C(=O)N5CCN(C(=O)[C@@H](N)CCCC[N+](C)(C)C)CC5)CCOCC4)c3Cl)c2n1`, the Ki on B2 bradykinin receptor [1] is 0.251 nM; at B1 bradykinin receptor, more than 10000 nM. In addition, at B2 bradykinin receptor [2], the Kb is 0.398 nM.
The corresponding values for `Cc1cc(C)c2cccc(OCc3c(Cl)ccc(S(=O)(=O)NC4(C(=O)N5CCN(C(=O)[C@@H](N)CCCN(C)C)CC5)CCOCC4)c3Cl)c2n1` are 0.0501 nM, more than 10000 nM and 0.123 nM.
The corresponding values for `Cc1cc(C)c2cccc(OCc3c(Cl)ccc(S(=O)(=O)NC4(C(=O)N5CCC(CNCCC[N+](C)(C)C)CC5)CCOCC4)c3Cl)c2n1` are 0.158 nM, more than 10000 nM and 2.51 nM.
The corresponding values for `Cc1cc(C)c2cccc(OCc3c(Cl)ccc(S(=O)(=O)NC4(C(=O)N5CC[N+](C)(CC[N+](C)(C)C)CC5)CCOCC4)c3Cl)c2n1` are 0.251 nM, more than 10000 nM and 3.16 nM.
`Cc1cc(C)c2cccc(OCc3c(Cl)ccc(S(=O)(=O)NC4(C(=O)N5CCN(C(=O)CCC[N+](C)(C)C)CC5)CCOCC4)c3Cl)c2n1`: the Ki on B2 bradykinin receptor [1] is 0.126 nM; on B1 bradykinin receptor it was more than 10000 nM. In addition, the Kb at B2 bradykinin receptor [2] was 0.794 nM.
For the compound `Cc1cc(C)c2cccc(OCc3c(Cl)ccc(S(=O)(=O)NC4(C(=O)N5CC[N+](C)(CCC[N+](C)(C)C)CC5)CCOCC4)c3Cl)c2n1`, the Ki at B2 bradykinin receptor [1] is 0.1 nM; at B1 bradykinin receptor, more than 10000 nM. The Kb at B2 bradykinin receptor [2] is 1 nM.

In general, Ki refers to the dissociation constant of the complex between target and ligand, obtained from inhibition or displacement.

The values are drawn from ChEMBL document CHEMBL1955756, “Design and synthesis of novel sulfonamide-containing bradykinin hB(2) receptor antagonists. Synthesis and structure-relationships of α,α-tetrahydropyranylglycine” (Bioorg Med Chem, 2012).
